# Compound activity deposited in PubChem by several laboratories.
# Hits are enriched below; roughly 1.6% of the tested compounds scored in any of these assays.
# ATG4B inhibitor – ATG4B (human) cysteine protease inhibition. hit rate 0.51% among 340,000. Q9Y4P1. inhibition, % at 8.33 µM. ATG4B cleavage of LC3-PLA2, NBD-HPC fluorescence, 1 h; in the data active means inhibition above about 40%
# PKA-R1A act – activators of PKA-R1A complex | hit rate 0.083% among 340,000 | activation, % at 11.4 µM | AID 504707 | PKA-R1A dissociation, Cy5-IP20 fluorescence polarization; scaled: DMSO 0%, 113 µM cGMP 100% | P00514+P68181;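 active means percent activation above the mean of all tested compounds plus 3 SD, cut at about 19% in these data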;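 further: higher means more PKAc released from R1A so a rise in polarization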
# HKDC1 inh – blocks human hexokinase HKDC1 activity | Q2TB90 | recombinant HKDC1, G6PDH/diaphorase resazurin coupled fluorescence | inhibition, % at 20 µM | hit rate 0.16% among 340,000;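 active means inhibition above about 35% when tested at 20 µM, limit read from the data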;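 further: plate controls were DMSO wells with enzyme for no effect and DMSO wells lacking enzyme for full effect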
#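 Material – in-house recombinant HK5 (HKDC1) enzyme · Quantity – HKDC1 at 5 µg/mL · Buffer or medium – pH 8.0 Tris buffer with 10 mM MgCl2 · Reagent – glucose with 1 mM ATP · Dosing – single 20 µM dose · Times – reaction time 90 min, room temperature, protected from light · Technique – resorufin fluorescence at 613 nm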
# T cell modulator – modulates CD8 T cell binding to vesicles. 2C CD8+ T cell-vesicle binding, flow cytometry; stronger effect = lower value. response (vesicle binding), % at 7 µM. hit rate 0.068% among 330,000;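 active means response, share of CD8 T cells binding vesicles, and their 90th percentile fluorescence all below set limits, cut at about 80% in these data, passing the limit was not always enough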;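 further: values below 100% mean blocked vesicle binding to the CD8+ T cells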
#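 Incubation: binding step 1.5 h, 37 °C, antibody labelling 20 min, ice; system: murine 2C transgenic CD8+ T lymphocytes; technique: cytometric PE anti-B7-1 and Alexa647 anti-CD8 signals after 1% paraformaldehyde fixation; also added: QL9-charged Drosophila Ld/ICAM-1/B7-1 vesicles; control set: naked versus QL9-loaded vesicles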
# PKA-R2B activ – activators of human PKA-R2B complex | P22694+P31323 | hit rate 0.079% among 340,000 | PKA-R2B holoenzyme dissociation, Cy5-IP20 fluorescence polarization; R2B truncated from residue 108, S112A mutant; 0% DMSO only, 100% 113 µM cGMP | activation, % at 11.4 µM;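 active means activation above a cutoff set at the mean over all compounds plus 3 SD, cut at about 18% in these data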;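 further: higher means more holoenzyme dissociation and a rise in polarization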
# Target sequence (P31323 whole entry, looked up, other chains not shown, the tested form may be a part): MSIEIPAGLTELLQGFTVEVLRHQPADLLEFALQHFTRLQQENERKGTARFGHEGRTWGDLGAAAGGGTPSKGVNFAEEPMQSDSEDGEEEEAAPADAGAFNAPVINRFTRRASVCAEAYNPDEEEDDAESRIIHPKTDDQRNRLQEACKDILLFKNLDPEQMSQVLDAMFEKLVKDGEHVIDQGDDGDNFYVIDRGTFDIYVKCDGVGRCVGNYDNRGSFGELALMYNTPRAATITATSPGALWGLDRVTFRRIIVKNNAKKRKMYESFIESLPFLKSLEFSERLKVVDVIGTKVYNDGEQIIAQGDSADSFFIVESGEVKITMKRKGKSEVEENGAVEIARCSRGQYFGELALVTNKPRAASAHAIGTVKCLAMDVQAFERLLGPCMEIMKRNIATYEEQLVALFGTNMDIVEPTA
# PfG6PD inh – PfG6PD (Plasmodium falciparum) enzyme inhibition; PfGluPho enzyme, NADPH resazurin-diaphorase fluorescence; inhibition, % at 20 µM; hit rate 0.78% among 350,000; AID 504690;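 active means inhibition reaching at least a set limit at 20 µM in the primary screen, cut at about 59% in these data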;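 further: 0% = DMSO wells with substrate and 100% = DMSO wells lacking glucose-6-phosphate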
# ATG4B confirm – ATG4B (human) inhibition, single-dose confirmed. shares compounds with ATG4B inhibitor. ATG4B protease fluorescent substrate cleavage assay. inhibition, % at 8.33 µM. hit rate 92% among 320. AID 504757; in the data active means inhibition above about 39%
# PLA2 ctr – counter-screen for ATG4B inhibitors: human phospholipase A2. hit rate 66% among 1,600. AID 588402. purified PLA2, NBD-C6-HPC fluorescence, 45 min. shares compounds with ATG4B inhibitor. inhibition, % at 8.33 µM; in the data active means inhibition above about 50%
# * hit, by the source's call; i = inactive; nt = no result given.
SMILES,ATG4B inhibitor,PKA-R1A act,HKDC1 inh,T cell modulator,PKA-R2B activ,PfG6PD inh,PLA2 ctr,others
Cc1ccc(Nc2ccc(NCc3ccccc3)nn2)cc1C,23,9,-8,239,-5,4,nt,
O=S(=O)(c1ccccc1)N1CCN(c2cccc(Cl)c2)CC1,51*,-2,-2,508,-5,-13,61*,
CNC[C@H]1OCCCC[C@H](C)Oc2ccc(NC(=O)CCCN(C)C)cc2C(=O)N([C@H](C)CO)C[C@@H]1C,nt,1,nt,nt,7,35,nt,
Cc1cc(C)c(NC(=O)COC(=O)c2cccc3c2C(=O)c2ccccc2C3=O)c(C)c1,-4,-12,3,250,8,3,nt,
Cc1ccc(C(=O)Nc2ncc(Cc3ccc(F)cc3)s2)o1,57*,-19,2,182,-5,3,64*,
Cc1ccc(OCc2ccc(C(=O)Nc3c(C)nn(Cc4c(F)c(F)c(F)c(F)c4F)c3C)o2)c([N+](=O)[O-])c1,67*,-11,7,nt,0,-7,76*,
C=CCOC(=O)c1cc(-c2ccc(/C=C3\C(=O)NC(=O)C(C#N)=C3C)o2)ccc1Cl,70*,5,29,nt,7,35,50,
COCCN(C(=O)COC(=O)C1CCCCC1)c1c(N)n(Cc2ccccc2)c(=O)[nH]c1=O,nt,0,nt,nt,-1,-3,nt,
OC(CSc1ccccc1)CN1CCN(c2ccccc2)CC1 (stereo not drawn),-5,-8,-5,nt,2,-9,nt,
C=CCOc1ccc(/C=C/C(=O)OCC(=O)NCc2ccco2)cc1,-7,1,-6,262,8,3,nt,
Cc1nn(-c2ccccc2)c(Cl)c1/C=N/NC(N)=O,0,-11,0,753,-6,3,nt,
c1ccc(-c2ccc(-c3cnc4n3CCCCC4)cc2)cc1,52*,3,-2,881,6,-6,59*,
CCOc1cc(/C=C2\N=C(SCC)SC2=O)cc([N+](=O)[O-])c1OC(C)=O,76*,-6,9,166,-4,-7,75*,
Cc1ccc2oc(C(=O)N3CCCCCC3)c(C)c2c1,2,0,-3,241,-7,4,nt,
O=C(Oc1c(-c2ccccc2)c(=O)n2c3c(cccc13)CC2)c1cccc([N+](=O)[O-])c1,28,nt,13,625,nt,25,nt,
CC1=Nc2cc(C(=O)N3CCCCC3)ccc2Sc2ccc(C)cc21,52*,-6,-4,477,6,2,49,
O=C1COc2ccc(-c3n[nH]c(=O)c4ccccc34)cc2N1,-4,-4,-4,155,-3,-1,nt,
CC1(C)CC(=O)C=C(c2ccc(-c3cnn(Cc4ccccc4)c3)cc2)C1=O,nt,2,nt,nt,1,17,nt,
Cc1ccc(Nc2ccc(C(N)=O)cc2[N+](=O)[O-])cc1C,65*,-1,14,176,-8,-8,65*,
CCOc1cc(C(N)=O)cc(Cl)c1OCc1ccccc1,49*,-2,-1,134,7,-5,71*,
O=C(Nc1cc(-c2ccccc2)sc1C(=O)O)c1cccc(F)c1,93*,-4,7,196,4,-19,91*,
CC(C)CCn1c(=O)c2ccccc2c2ccccc2c1=O,64*,-3,0,333,10,7,71*,
Cc1ccccc1CN(CC(=O)Nc1cccc([N+](=O)[O-])c1)S(=O)(=O)c1ccc(Cl)cc1,64*,2,-6,684,-10,47,77*,
